Bridge positions count the residues as written; N and C are the ends. Square brackets hold non-standard residues; d marks the D form. Peptide text beside a SMILES is read from it. Cha = N[C@@H](CC1CCCCC1)C(=O)O; Mpa = O=C(O)CCS
Columns and labels:
Vasopressin V2 receptor = Vasopressin V2 receptor (Homo sapiens, UniProt P30518); assay: Binding affinity against human vasopressin V2 receptor was determined by using plasma membranes from CHO cells stably transfected with VP/OT receptors; format: cell membranes
Sequence of Vasopressin V2 receptor (P30518 whole entry): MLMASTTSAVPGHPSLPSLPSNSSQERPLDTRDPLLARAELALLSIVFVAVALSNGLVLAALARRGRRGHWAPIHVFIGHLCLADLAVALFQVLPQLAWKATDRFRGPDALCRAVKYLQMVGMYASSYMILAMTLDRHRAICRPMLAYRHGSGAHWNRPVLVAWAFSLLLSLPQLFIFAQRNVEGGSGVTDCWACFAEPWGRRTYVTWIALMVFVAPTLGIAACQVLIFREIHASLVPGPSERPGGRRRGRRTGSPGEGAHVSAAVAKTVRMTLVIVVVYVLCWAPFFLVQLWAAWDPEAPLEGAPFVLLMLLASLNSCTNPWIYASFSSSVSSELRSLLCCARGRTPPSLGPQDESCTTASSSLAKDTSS
Outline: (§1)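 Competition binding on plasma membranes from stably transfected CHO cells (human receptors). Membranes (1–20 µg protein) incubated 60 min at 30 °C in 50 mM Tris-HCl pH 7.4, 3 mM MgCl2, 1 mg/mL BSA, leupeptine, 0.1 mM PMSF, with 0.5–3 nM [3H]AVP and increasing analogue; nonspecific binding with 1 µM AVP.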

Vasopressin V1a receptor = Vasopressin V1a receptor (Homo sapiens, UniProt P37288); assay: Binding affinity against human vasopressin V1a receptor was determined by using plasma membranes from CHO cells stably transfected with VP/OT receptors; format: cell membranes; outline: as §1
Sequence of Vasopressin V1a receptor (P37288 whole entry): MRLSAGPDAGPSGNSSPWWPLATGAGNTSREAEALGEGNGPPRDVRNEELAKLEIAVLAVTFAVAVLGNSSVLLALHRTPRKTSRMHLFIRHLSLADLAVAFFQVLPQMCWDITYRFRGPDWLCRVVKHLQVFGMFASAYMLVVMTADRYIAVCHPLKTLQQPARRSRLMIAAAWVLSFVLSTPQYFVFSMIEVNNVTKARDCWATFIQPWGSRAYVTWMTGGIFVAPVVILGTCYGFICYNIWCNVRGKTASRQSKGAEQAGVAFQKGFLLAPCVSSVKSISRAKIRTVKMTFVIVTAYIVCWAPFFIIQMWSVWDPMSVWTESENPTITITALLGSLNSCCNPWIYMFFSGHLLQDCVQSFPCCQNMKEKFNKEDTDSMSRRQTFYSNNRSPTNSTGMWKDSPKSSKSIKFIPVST

SMILES	Ki (Vasopressin V2 receptor) [nM]	Ki (Vasopressin V1a receptor) [nM]
CC[C@H](C)[C@@H]1NC(=O)[C@H](Cc2ccccc2)NC(=O)[C@H](Cc2ccc(O)cc2)NC(=O)CCSSC[C@@H](C(=O)N2CCC[C@H]2C(=O)N[C@@H](CCCN=C(N)N)C(=O)NCC(N)=O)NC(=O)[C@H](CC(N)=O)NC1=O	9.9	16.8
CC(C)C[C@@H]1NC(=O)[C@H](Cc2ccccc2)NC(=O)[C@H](Cc2ccc(O)cc2)NC(=O)CCSSC[C@@H](C(=O)N2CCC[C@H]2C(=O)N[C@@H](CCCN=C(N)N)C(=O)NCC(N)=O)NC(=O)[C@H](CC(N)=O)NC1=O	245	44.1
C[C@@H]1NC(=O)[C@H](Cc2ccccc2)NC(=O)[C@H](Cc2ccc(O)cc2)NC(=O)CCSSC[C@@H](C(=O)N2CCC[C@H]2C(=O)N[C@@H](CCCN=C(N)N)C(=O)NCC(N)=O)NC(=O)[C@H](CC(N)=O)NC1=O	13.7	21.8
NC(=O)CNC(=O)[C@H](CCCN=C(N)N)NC(=O)[C@@H]1CCCN1C(=O)[C@@H]1CSSCCC(=O)N[C@@H](Cc2ccc(O)cc2)C(=O)N[C@@H](Cc2ccccc2)C(=O)NCC(=O)N[C@@H](CC(N)=O)C(=O)N1	554	276
CC(C)[C@@H]1NC(=O)[C@H](Cc2ccccc2)NC(=O)[C@H](Cc2ccc(O)cc2)NC(=O)CCSSC[C@@H](C(=O)N2CCC[C@H]2C(=O)N[C@@H](CCCN=C(N)N)C(=O)NCC(N)=O)NC(=O)[C@H](CC(N)=O)NC1=O ([Mpa]YFVNCPRG-NH2; disulfide 1-6)	1.2	11.4
NC(=O)CNC(=O)[C@H](CCCN=C(N)N)NC(=O)[C@@H]1CCCN1C(=O)[C@@H]1CSSCCC(=O)N[C@@H](Cc2ccc(O)cc2)C(=O)N[C@@H](Cc2ccccc2)C(=O)N[C@@H](CC2CCCCC2)C(=O)N[C@@H](CC(N)=O)C(=O)N1 ([Mpa]YF[Cha]NCPRG-NH2; disulfide 1-6)	750	151
CCCC[C@@H]1NC(=O)[C@H](Cc2ccccc2)NC(=O)[C@H](Cc2ccc(O)cc2)NC(=O)CCSSC[C@@H](C(=O)N2CCC[C@H]2C(=O)N[C@@H](CCCN=C(N)N)C(=O)NCC(N)=O)NC(=O)[C@H](CC(N)=O)NC1=O (stereo in doubt)	117	28.1
C[C@@H](O)[C@@H]1NC(=O)[C@H](Cc2ccccc2)NC(=O)[C@H](Cc2ccc(O)cc2)NC(=O)CCSSC[C@@H](C(=O)N2CCC[C@H]2C(=O)N[C@@H](CCCN=C(N)N)C(=O)NCC(N)=O)NC(=O)[C@H](CC(N)=O)NC1=O (stereo in doubt)	1.5	2.9
NCC[C@@H]1NC(=O)[C@H](Cc2ccccc2)NC(=O)[C@H](Cc2ccc(O)cc2)NC(=O)CCSSC[C@@H](C(=O)N2CCC[C@H]2C(=O)N[C@@H](CCCN=C(N)N)C(=O)NCC(N)=O)NC(=O)[C@H](CC(N)=O)NC1=O (stereo in doubt)	568	36.3
NC(=O)CNC(=O)[C@H](CCCN=C(N)N)NC(=O)[C@@H]1CCCN1C(=O)[C@@H]1CSSCCC(=O)N[C@@H](Cc2ccc(O)cc2)C(=O)N[C@@H](Cc2ccccc2)C(=O)N[C@@H](CCC(=O)O)C(=O)N[C@@H](CC(N)=O)C(=O)N1 (stereo in doubt)	1090	436
NC(=O)CNC(=O)[C@H](CCCN=C(N)N)NC(=O)[C@@H]1CCCN1C(=O)[C@@H]1CSSCCC(=O)N[C@@H](Cc2ccc(O)cc2)C(=O)N[C@@H](Cc2ccccc2)C(=O)N[C@@H](CCCCN=C(N)N)C(=O)N[C@@H](CC(N)=O)C(=O)N1 (stereo in doubt)	1390	48.2
NCCCC[C@@H]1NC(=O)[C@H](Cc2ccccc2)NC(=O)[C@H](Cc2ccc(O)cc2)NC(=O)CCSSC[C@@H](C(=O)N2CCC[C@H]2C(=O)N[C@@H](CCCN=C(N)N)C(=O)NCC(N)=O)NC(=O)[C@H](CC(N)=O)NC1=O (stereo in doubt)	11200	463
NC(=O)CNC(=O)[C@H](CCCN=C(N)N)NC(=O)[C@@H]1CCCN1C(=O)[C@@H]1CSSCCC(=O)N[C@@H](Cc2ccc(O)cc2)C(=O)N[C@@H](Cc2ccccc2)C(=O)N[C@@H](CC(N)=O)C(=O)N[C@@H](CC(N)=O)C(=O)N1 (stereo in doubt)	50	–
NCCC[C@@H]1NC(=O)[C@H](Cc2ccccc2)NC(=O)[C@H](Cc2ccc(O)cc2)NC(=O)CCSSC[C@@H](C(=O)N2CCC[C@H]2C(=O)N[C@@H](CCCN=C(N)N)C(=O)NCC(N)=O)NC(=O)[C@H](CC(N)=O)NC1=O (stereo in doubt)	1130	88
N=C(N)NCCC[C@@H]1NC(=O)[C@H](Cc2ccccc2)NC(=O)[C@H](Cc2ccc(O)cc2)NC(=O)CCSSC[C@@H](C(=O)N2CCC[C@H]2C(=O)N[C@@H](CCCN=C(N)N)C(=O)NCC(N)=O)NC(=O)[C@H](CC(N)=O)NC1=O (stereo in doubt)	131	54.2

The remaining lines, values ahead:

Ki (Vasopressin V2 receptor) [nM]	Ki (Vasopressin V1a receptor) [nM]	SMILES
2.1	19.7	CC[C@@H]1NC(=O)[C@H](Cc2ccccc2)NC(=O)[C@H](Cc2ccc(O)cc2)NC(=O)CCSSC[C@@H](C(=O)N2CCC[C@H]2C(=O)N[C@@H](CCCN=C(N)N)C(=O)NCC(N)=O)NC(=O)[C@H](CC(N)=O)NC1=O (stereo in doubt)
24.7	13	NC(=O)CNC(=O)[C@H](CCCN=C(N)N)NC(=O)[C@@H]1CCCN1C(=O)[C@@H]1CSSCCC(=O)N[C@@H](Cc2ccc(O)cc2)C(=O)N[C@@H](Cc2ccccc2)C(=O)N[C@@H](CO)C(=O)N[C@@H](CC(N)=O)C(=O)N1 (stereo in doubt)
80	75	NC(=O)CNC(=O)[C@H](CCCN=C(N)N)NC(=O)[C@@H]1CCCN1C(=O)[C@@H]1CSSCCC(=O)N[C@@H](Cc2ccc(O)cc2)C(=O)N[C@@H](Cc2ccccc2)C(=O)N[C@@H](Cc2c[nH]c3ccccc23)C(=O)N[C@@H](CC(N)=O)C(=O)N1 (stereo in doubt)
36.8	19.7	NC[C@@H]1NC(=O)[C@H](Cc2ccccc2)NC(=O)[C@H](Cc2ccc(O)cc2)NC(=O)CCSSC[C@@H](C(=O)N2CCC[C@H]2C(=O)N[C@@H](CCCN=C(N)N)C(=O)NCC(N)=O)NC(=O)[C@H](CC(N)=O)NC1=O (stereo in doubt)
621	36.9	NC(=O)CNC(=O)[C@H](CCCN=C(N)N)NC(=O)[C@@H]1CCCN1C(=O)[C@@H]1CSSCCC(=O)N[C@@H](Cc2ccc(O)cc2)C(=O)N[C@@H](Cc2ccccc2)C(=O)N[C@@H](Cc2ccc(O)cc2)C(=O)N[C@@H](CC(N)=O)C(=O)N1 (stereo in doubt)
24.1	22.5	CCC[C@@H]1NC(=O)[C@H](Cc2ccccc2)NC(=O)[C@H](Cc2ccc(O)cc2)NC(=O)CCSSC[C@@H](C(=O)N2CCC[C@H]2C(=O)N[C@@H](CCCN=C(N)N)C(=O)NCC(N)=O)NC(=O)[C@H](CC(N)=O)NC1=O (stereo in doubt)
1070	80	NC(=O)CNC(=O)[C@H](CCCN=C(N)N)NC(=O)[C@@H]1CCCN1C(=O)[C@@H]1CSSCCC(=O)N[C@@H](Cc2ccc(O)cc2)C(=O)N[C@@H](Cc2ccccc2)C(=O)N[C@@H](Cc2ccccc2)C(=O)N[C@@H](CC(N)=O)C(=O)N1 (stereo in doubt)
4420	63.3	NC(=O)CNC(=O)[C@H](CCCN=C(N)N)NC(=O)[C@@H]1CCCN1C(=O)[C@@H]1CSSCCC(=O)N[C@@H](Cc2ccc(O)cc2)C(=O)N[C@@H](Cc2ccccc2)C(=O)N[C@@H](Cc2cccs2)C(=O)N[C@@H](CC(N)=O)C(=O)N1 (stereo in doubt)

Reference: ChEMBL document CHEMBL1149164, “Design of potent and selective agonists for the human vasopressin V1b receptor based on modifications of [deamino-cys1]arginine vasopressin at position 4” (J Med Chem, 2004)
